Experimental data taken from ChEMBL document CHEMBL5647697, “Akt inhibition synergizes with polycomb repressive complex 2 inhibition in the treatment of multiple myeloma” (2019).
Activity calls are given as the source filed them. The rule behind the calls is not given here.

Legend:
NCI-H929 [1] = test: Cytotoxicity against human NCI-H929 cells assessed as reduction in cell viability at 0.3125 to 10 micromol/L after 48 hrs by MTS assay; assay type: functional, cell-based; settings: dose 0.3125-10 µmol/L
Method in brief: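 Seven myeloma lines (MM.1S, H929, OPM2/BTZ among them) exposed to TAS-117 at increasing concentrations up to 10 μmol/L for 48 h. Viability read by MTS against an untreated control; mean ± SD of triplicates.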

MM1.S [2] = test: Upregulation of H3K27me3 protein expression in human MM1.S cells at 0.3 to 5 micromol/L for 6 to 48 hrs by Western blot analysis; assay type: functional, cell-based; settings: dose 0.3-5 µmol/L, time 6-48 hrs
Method in brief: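 H3K27me3 was detected by immunoblot in MM.1S and H929 cells. Cells were given graded TAS-117 for 48 h, or 5 μmol/L for the indicated times. Signal is quantified relative to the H3 loading control.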

NCI-H929 [3] = test: Downregulation of phospho-Rb protein expression in human NCI-H929 cells incubated at 0.3 to 3 micromol/L for 48 hrs by Western blot analysis; assay type: functional, cell-based; settings: dose 0.3-3 µmol/L
Method in brief: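 MM.1S and H929 cells given TAS-117 at the indicated doses for 48 h. Protein levels assessed by immunoblot.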

NCI-H929 [4] = test: Downregulation of E2F1 mRNA expression in human NCI-H929 cells incubated at 0.3 to 3 micromol/L for 24 hrs by qRT-PCR analysis; assay type: functional, cell-based; settings: dose 0.3-3 µmol/L
Method in brief: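 MM.1S and H929 cells given TAS-117 at the indicated doses for 24 h. mRNA measured by RT-qPCR, fold change after normalization to GAPDH; SD of triplicates; significance versus untreated control.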

OPM-2/BTZ [5] = test: Downregulation of E2F1 mRNA expression in human OPM-2/BTZ cells incubated at 0.3 to 3 micromol/L for 48 hrs by qRT-PCR analysis; assay type: functional, cell-based; settings: dose 0.3-3 µmol/L
MM1.S [6] = test: Synergistic activity against human MM.1S cells assessed as combination index […] at 0.5 uM incubated for 48 hrs by MTT assay; assay type: functional
Method in brief: (§1)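 Cells were exposed to the EZH2/EZH1 inhibitor (UNC1999 or GSK126) for 72 h in total, with the Akt inhibitor added for the last 48 h. Viability was read by MTS assay relative to untreated control cells, in triplicate. The combination index for each dose pair came from isobologram analysis.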

MM1.S [7] = test: Synergistic activity against human MM.1S cells assessed as combination index […] in presence of 2.5 uM GSK126 […] at 0.5 uM incubated for 48 hrs by MTT assay; assay type: functional; method in brief: as §1
NCI-H929 [8] = test: Synergistic activity against human NCI-H929 cells assessed as combination index […] in presence of 5 uM GSK126 […] compound addition at 0.125 uM incubated for 48 hrs by […]; assay type: functional; method in brief: as §1
OPM-2/BTZ [9] = test: Synergistic activity against human OPM-2/BTZ cells assessed as combination index preincubated in presence of 2.5 uM UNC1999 for 72 hrs followed by compound addition at 0.5 uM incubated for 48 hrs by MTT assay; assay type: functional
OPM-2 [10] = test: Synergistic activity against human OPM-2 cells assessed as combination index preincubated in presence of 5 uM GSK126 for 72 hrs followed by compound addition at 2.5 uM incubated for 48 hrs by MTT assay; assay type: functional
MM1.S [11] = test: Induction of apoptosis in human MM1.S cells assessed as necrotic cells at 2 micromol/L incubated for 12 hrs by annexin V/PI staining based flow cytometry (reference value: 0.17%); assay type: functional; settings: dose 2 µmol/L, at 2 µM
NCI-H929 [12] = test: Upregulation of EZH1 mRNA expression in human NCI-H929 cells at 0.03 to 3 micromo/L at 6 to 48 hrs by qRT-PCR analysis; assay type: functional, cell-based; settings: dose 0.03-3 µmol/L, time 6-48 hrs
Method in brief: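 EZH1 mRNA was measured by qRT-PCR in MM.1S and H929 cells. Dose series: cells were treated with graded TAS-117 for 24 h. Time course: cells were treated with 3 μmol/L for the indicated times. Fold change is after GAPDH normalization, relative to the untreated control. Data are SD of triplicates.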

MM1.S [13] = test: Downregulation of EZH2 mRNA expression in human MM1.S cells transduced with EZH1 at 0.3 micromol/L after 24 hrs by qRT-PCR analysis; assay type: functional, cell-based; settings: dose 0.3 µmol/L
Method in brief: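 EZH1-shRNA or shLuc lentivirus-transduced MM.1S cells treated with TAS-117 at the indicated doses for 24 h. EZH2 mRNA by RT-qPCR, fold change normalized to GAPDH.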

NCI-H929 [14] = test: Cytotoxicity against human NCI-H929 cells transduced with EZH1 assessed as enhanced sensitivity at 0.156 to 2.5 micromol/L 48 hrs by MTS assay; assay type: functional, cell-based; settings: dose 0.156-2.5 µmol/L
Method in brief: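 MM.1S or H929 cells transduced with lentiviral shRNA against EZH1 or against luciferase (shLuc control), then given TAS-117 at the indicated doses for 48 h. Viability by MTS relative to untreated control; mean ± SD of triplicates; compared with shLuc.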

NCI-H929 [15] = test: Upregulation of BIM mRNA expression in human NCI-H929 cells at 1 micromol/L after 24 hrs by qRT-PCR analysis; assay type: functional, cell-based; settings: dose 1.0 µmol/L
Method in brief: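 Cells were exposed to 1 μmol/L TAS-117 for 24 h. mRNA of FOXO3, FOXO4, BIM and CDKN1B was measured by qRT-PCR in H929 cells. Fold change is relative to the untreated control after normalization to GAPDH. Data are SD of triplicates.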

NCI-H929 [16] = test: Upregulation of FOXO3 in human NCI-H929 cells assessed as enhanced nuclear accumulation at 0.5 micromol/L after 24 hrs by immunofluorescence staining; assay type: functional, cell-based; settings: dose 0.5 µmol/L
Method in brief: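 MM.1S and H929 cells were treated with or without 0.5 μmol/L TAS-117 for 24 h. Cells were immunostained with anti-FOXO3. Jurkat cells served as positive control and cells without primary antibody as negative control. Read-out was the average fluorescence intensity of the nuclear FOXO3 fraction versus untreated cells.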

MM1.S [17] = test: Upregulation of FOXO4 […] expression in human MM1.S cells assessed as enhanced nuclear accumulation at 1 micromol/L after 24 hrs by immunofluorescence staining; assay type: functional, cell-based; settings: dose 1.0 µmol/L
NCI-H929 [18] = test: Upregulation of FOXO4 […] expression in human NCI-H929 cells assessed as enhanced nuclear accumulation at 1 micromol/L after 24 hrs by immunofluorescence staining; assay type: functional, cell-based; settings: dose 1.0 µmol/L
OPM-2 [19] = test: Synergistic activity against human OPM-2 cells assessed as combination index preincubated in presence of 2.5 uM UNC1999 for 72 hrs followed by compound addition at 2.5 uM incubated for 48 hrs by MTT assay; assay type: functional
NCI-H929 [20] = test: Induction of apoptosis in human NCI-H929 cells assessed as necrotic cells at 2 micromol/L incubated for 12 hrs by annexin V/PI staining based flow cytometry (reference value: 2.61%); assay type: functional; settings: dose 2 µmol/L, at 2 µM
NCI-H929 [21] = test: Induction of apoptosis in human NCI-H929 cells assessed as early apoptotic cells preincubated in presence of 5 micromol/L UNC1999 for 48 hrs followed by compound addition at 2 micromol/L incubated for 12 hrs by annexin V/PI staining based flow cytometry (reference value: 0.37%); assay type: functional; settings: dose 2 µmol/L, at 2 µM
OPM-2 [22] = test: Synergistic activity against human OPM-2 cells assessed as combination index preincubated in presence of 5 uM UNC1999 for 72 hrs followed by compound addition at 2.5 uM incubated for 48 hrs by MTS assay

**Q.** Which results are given for `C[C@]1(O)C[C@@](N)(c2ccc(-c3nc4n(c3-c3ccccc3)COc3ccncc3-4)cc2)C1` [PIFUSERTIB]?
**A.** Activity (NCI-H929 [1]): Active; Activity (MM1.S [2]): Active; Activity (NCI-H929 [3]): Active; Activity (NCI-H929 [4]): Active; Activity (OPM-2/BTZ [5]): Active; CI (MM1.S [6]): 1.03; CI (MM1.S [7]): 0.619; CI (NCI-H929 [8]): 7.124; CI (OPM-2/BTZ [9]): 0.499; CI (OPM-2 [10]): 2.74; Activity (MM1.S [11]): 0.23%; Activity (NCI-H929 [12]): Dose-Dependent Effect; Activity (MM1.S [13]): Active; Activity (NCI-H929 [14]): Active; Activity (NCI-H929 [15]): Active; Activity (NCI-H929 [16]): Active; Activity (MM1.S [17]): Active; Activity (NCI-H929 [18]): Active; CI (OPM-2 [19]): 2.79; Activity (NCI-H929 [20]): 0.35%; Activity (NCI-H929 [21]): 16.1%; CI (OPM-2 [22]): 5.53
